≈ marks a conversion by molar mass, not a printed value. Calls of active or inactive are those of the source.
Tests used:
Enterococcus faecalis [1] = assay: Antibacterial activity against Enterococcus faecalis ATCC 29212 by CLSI M07-A8 method; type: functional
Outline: (§1)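 Broth microdilution MIC run per CLSI M07-A8 (2009).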

Enterococcus faecium = assay: Antibacterial activity against Enterococcus faecium 7130724 by CLSI M07-A8 method; type: functional; outline: as §1
Staphylococcus aureus [2] = assay: Antibacterial activity against methicillin-resistant Staphylococcus aureus isolate A4.018 by CLSI M07-A8 method; type: functional
Streptococcus pyogenes = assay: Antibacterial activity against Streptococcus pyogenes ATCC BAA-595 by CLSI M07-A8 method; type: functional; outline: as §1
Streptococcus pneumoniae = assay: Antibacterial activity against Streptococcus pneumoniae by CLSI M07-A8 method; type: functional, organism-based; outline: as §1
Escherichia coli = assay: Antibacterial activity against Escherichia coli S30 assessed as inhibition of protein synthesis after 2 hrs by luminescence analysis; settings: S30, 2 h
Staphylococcus aureus [3] = assay: Bacteriostatic activity against Staphylococcus aureus ATCC 01001 infected in thigh of CD1 mouse assessed as prevention of colony formation at 80 mg/kg, po administered 2 hrs post infection measured after 12 hrs; type: functional, organism-based; parameters: dose 80 mg/kg
Outline: (§2)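 Female CD1 mice (21−25 g), made neutropenic with cyclophosphamide ip at 150 mg/kg (day −4) and 100 mg/kg (day −1). Left thigh infected im with 0.05 mL S. aureus ATCC 01001 (7.5 × 10^5 cfu/thigh), grown 16 h at 36 °C in cation-supplemented Mueller Hinton. Treatment given 2 h post-infection, four mice per group. At 12 or 24 h thighs were excised, homogenized in 0.9% NaCl, serially diluted and plated on blood agar for cfu.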

Staphylococcus aureus [4] = assay: Bacteriostatic activity against Staphylococcus aureus ATCC 01001 infected in thigh of CD1 mouse assessed as prevention of colony formation at 80 mg/kg, po administered 2 hrs post infection measured after 24 hrs; type: functional, organism-based; parameters: dose 80 mg/kg; outline: as §2
Staphylococcus aureus [5] = assay: Antibacterial activity against Staphylococcus aureus ATCC 01001 infected in thigh of CD1 mouse assessed as prevention of colony formation at 32 mg/kg, ip administered 2 hrs post infection measured after 12 hrs; type: functional, organism-based; parameters: dose 32 mg/kg; outline: as §2
Staphylococcus aureus [6] = assay: Antibacterial activity against Staphylococcus aureus ATCC 01001 infected in thigh of CD1 mouse assessed as prevention of colony formation at 32 mg/kg, ip administered 2 hrs post infection measured after 24 hrs; type: functional, organism-based; parameters: dose 32 mg/kg; outline: as §2
Staphylococcus aureus [7] = assay: Antibacterial activity against GE2270-A-resistant Staphylococcus aureus harboring tufA G258D mutant gene by CLSI M07-A8 method; type: functional
Staphylococcus aureus [8] = assay: Antibacterial activity against Staphylococcus aureus ATCC 49951 infected in CD1 mouse assessed as protection against bacterial infection administered 5 hrs post infection measured on day 5; type: functional
Outline: (§3)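 Mouse lethal systemic infection: ip injection of 1 × 10^8 cfu/mouse (10−100× minimal lethal dose), E. faecalis in 50% sterile rat fecal extract, S. aureus in 0.9% NaCl. Therapy by tail-vein bolus at several doses, six mice per group. Started immediately for E. faecalis; at 1 and 5 h post-inoculation for S. aureus.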

Enterococcus faecalis [9] = assay: Antibacterial activity against Enterococcus faecalis isolate NB04025 infected in CD1 mouse assessed as protection against bacterial infection administered immediately after infection measured on day 5; type: functional; settings: isolate NB04025, 120 h; outline: as §3
[10] = Chemical stability of the compound in 15% v/v NaOH, 5% PEG-300, 0.9% saline, 55% v/v water at pH 7.2 to 7.8; type: physicochemical; settings: buffer

Compound	MIC (Enterococcus faecalis [1]) [µg/mL]	MIC (Enterococcus faecium) [µg/mL]	MIC (Staphylococcus aureus [2]) [µg/mL]	MIC (Streptococcus pyogenes) [µg/mL]	Activity (Streptococcus pneumoniae)	IC50 (Escherichia coli) [nM]	Activity (Staphylococcus aureus [3])	Activity (Staphylococcus aureus [4])	Activity (Staphylococcus aureus [5])	Activity (Staphylococcus aureus [6])	Activity (Staphylococcus aureus [7])	ED50 (Staphylococcus aureus [8]) [mg/kg]	ED50 (Enterococcus faecalis [9]) [mg/kg]	Stability [10] [weeks]
CNC(=O)C[C@@H]1NC(=O)c2csc(n2)-c2ccc(-c3nc(NC(=O)CCCCP(=O)(O)O)cs3)nc2-c2csc(n2)-c2csc(n2)[C@H]([C@@H](O)c2ccccc2)NC(=O)CNC(=O)c2nc(sc2COC)[C@H](C(C)C)NC(=O)c2nc1sc2C	> 32	> 32	> 32	> 32	Active	1500								
CC(=O)NC[C@H]1CN(c2ccc(N3CCOCC3)c(F)c2)C(=O)O1							Active	Active						
CNC(=O)C[C@@H]1NC(=O)c2csc(n2)-c2ccc(-c3nc(NC(=O)OCCOCCOCCOC)cs3)nc2-c2csc(n2)-c2csc(n2)[C@H]([C@@H](O)c2ccccc2)NC(=O)CNC(=O)c2nc(sc2COC)[C@H](C(C)C)NC(=O)c2nc1sc2C	0.5 (≈ 0.389 µM)	0.5 (≈ 0.389 µM)	4 (≈ 3.11 µM)	> 32	Active	10800								
CNC(=O)C[C@@H]1NC(=O)c2csc(n2)-c2ccc(-c3nc(NC(=O)CCCCN)cs3)nc2-c2csc(n2)-c2csc(n2)[C@H]([C@@H](O)c2ccccc2)NC(=O)CNC(=O)c2nc(sc2COC)[C@H](C(C)C)NC(=O)c2nc1sc2C	0.5 (≈ 0.418 µM)	1 (≈ 0.836 µM)	1 (≈ 0.836 µM)	4 (≈ 3.35 µM)	Active	1900								
CCCCCCCCCC(=O)N[C@@H](Cc1c[nH]c2ccccc12)C(=O)N[C@H](CC(N)=O)C(=O)N[C@@H](CC(=O)O)C(=O)N[C@@H]1C(=O)NCC(=O)N[C@@H](CCCN)C(=O)N[C@@H](CC(=O)O)C(=O)N[C@H](C)C(=O)N[C@@H](CC(=O)O)C(=O)NCC(=O)N[C@H](CO)C(=O)N[C@@H]([C@H](C)CC(=O)O)C(=O)N[C@@H](CC(=O)c2ccccc2N)C(=O)O[C@@H]1C									Active	Active				
CNC(=O)C[C@@H]1NC(=O)c2csc(n2)-c2ccc(-c3nc(NC(=O)C(F)(F)F)cs3)nc2-c2csc(n2)-c2csc(n2)[C@H]([C@@H](O)c2ccccc2)NC(=O)CNC(=O)c2nc(sc2COC)[C@H](C(C)C)NC(=O)c2nc1sc2C	1 (≈ 0.839 µM)	1 (≈ 0.839 µM)	> 32	> 32	Active	> 32000								
CNC(=O)C[C@@H]1NC(=O)c2csc(n2)-c2ccc(-c3nc(NC(=O)CCCCC(=O)O)cs3)nc2-c2csc(n2)-c2csc(n2)[C@H]([C@@H](O)c2ccccc2)NC(=O)CNC(=O)c2nc(sc2COC)[C@H](C(C)C)NC(=O)c2nc1sc2C	0.06 (≈ 0.049 µM)	0.125 (≈ 0.102 µM)	0.125 (≈ 0.102 µM)	4 (≈ 3.27 µM)	Active	1200					inactive	10.5	5.5	
CNC(=O)C[C@@H]1NC(=O)c2csc(n2)-c2ccc(-c3nc(NC(=O)OCCCC(N)=O)cs3)nc2-c2csc(n2)-c2csc(n2)[C@H]([C@@H](O)c2ccccc2)NC(=O)CNC(=O)c2nc(sc2COC)[C@H](C(C)C)NC(=O)c2nc1sc2C	0.25 (≈ 0.204 µM)	0.25 (≈ 0.204 µM)	0.5 (≈ 0.408 µM)	> 32	Active	2400								
CNC(=O)C[C@@H]1NC(=O)c2csc(n2)-c2ccc(-c3nc(NC(=O)CCCN(C)C)cs3)nc2-c2csc(n2)-c2csc(n2)[C@H]([C@@H](O)c2ccccc2)NC(=O)CNC(=O)c2nc(sc2COC)[C@H](C(C)C)NC(=O)c2nc1sc2C	0.5 (≈ 0.413 µM)	1 (≈ 0.827 µM)	1 (≈ 0.827 µM)	4 (≈ 3.31 µM)	Active	2600								
CNC(=O)C[C@@H]1NC(=O)c2csc(n2)-c2ccc(-c3nc(NC(=O)O[C@H]4CC[C@H](C(=O)O)CC4)cs3)nc2-c2csc(n2)-c2csc(n2)[C@H]([C@@H](O)c2ccccc2)NC(=O)CNC(=O)c2nc(sc2COC)[C@H](C(C)C)NC(=O)c2nc1sc2C	0.06 (≈ 0.0474 µM)	0.03 (≈ 0.0237 µM)	0.125 (≈ 0.0987 µM)	2 (≈ 1.58 µM)	Active							4.3	0.2	> 1
CNC(=O)C[C@@H]1NC(=O)c2csc(n2)-c2ccc(-c3nc(NC(=O)CCCO)cs3)nc2-c2csc(n2)-c2csc(n2)[C@H]([C@@H](O)c2ccccc2)NC(=O)CNC(=O)c2nc(sc2COC)[C@H](C(C)C)NC(=O)c2nc1sc2C	0.5 (≈ 0.423 µM)	0.5 (≈ 0.423 µM)	1 (≈ 0.846 µM)	> 32	Active	> 16000								
CNC(=O)C[C@@H]1NC(=O)c2csc(n2)-c2ccc(-c3nc(NC(=O)CCCCC(=O)OC)cs3)nc2-c2csc(n2)-c2csc(n2)[C@H]([C@@H](O)c2ccccc2)NC(=O)CNC(=O)c2nc(sc2COC)[C@H](C(C)C)NC(=O)c2nc1sc2C	4 (≈ 3.23 µM)	2 (≈ 1.61 µM)	> 32	> 32	Active	> 32000								

Source: ChEMBL document CHEMBL1921735, “Antibacterial optimization of 4-aminothiazolyl analogues of the natural product GE2270 A: identification of the cycloalkylcarboxylic acids” (J Med Chem, 2011)
